Bioassay records (PubChem)
TPT1 inh = blocks Candida albicans tRNA 2'-phosphotransferase; recombinant caTPT1, FP RNA substrate dephosphorylation; inhibition, % at 5 µM; actives 0.81% (n = 300,000);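 active = inhibition above the mean of all tested compounds plus 3 SD, set per screening campaign, cut at about 24% in these data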;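 note: plate controls were DMSO alone for no effect and ferristatin control at 100 nM for full effect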
HNF4A DNA FP = change in binding of human HNF4 alpha to DNA; P41235; HNF4a-FITC DNA binding, fluorescence polarization, 1 h; activity change, % at 10 µM; actives 0.3% (n = 360,000); AID 1224865; in the data active = activity change above about 30%, passing the limit was not always enough
IDE cell inh = inhibitors of human insulin-degrading enzyme in cells; P14735; HEK cells, FAbetaB cleavage, fluorescence polarization; inhibition, % at 5.59 µM; actives 0.41% (n = 320,000); AID 434962;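 active = percent inhibition above the average of all tested compounds plus 3 SD, set per screening campaign, cut at about 16% in these data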;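 note: IDE supplied by intact live HEK cells; FP after avidin binding of uncleaved biotin substrate so inhibition keeps polarization high; 0% = DMSO wells and 100% = 60 µM reference IDE inhibitor Ii1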
Target sequence (P14735 whole entry, looked up): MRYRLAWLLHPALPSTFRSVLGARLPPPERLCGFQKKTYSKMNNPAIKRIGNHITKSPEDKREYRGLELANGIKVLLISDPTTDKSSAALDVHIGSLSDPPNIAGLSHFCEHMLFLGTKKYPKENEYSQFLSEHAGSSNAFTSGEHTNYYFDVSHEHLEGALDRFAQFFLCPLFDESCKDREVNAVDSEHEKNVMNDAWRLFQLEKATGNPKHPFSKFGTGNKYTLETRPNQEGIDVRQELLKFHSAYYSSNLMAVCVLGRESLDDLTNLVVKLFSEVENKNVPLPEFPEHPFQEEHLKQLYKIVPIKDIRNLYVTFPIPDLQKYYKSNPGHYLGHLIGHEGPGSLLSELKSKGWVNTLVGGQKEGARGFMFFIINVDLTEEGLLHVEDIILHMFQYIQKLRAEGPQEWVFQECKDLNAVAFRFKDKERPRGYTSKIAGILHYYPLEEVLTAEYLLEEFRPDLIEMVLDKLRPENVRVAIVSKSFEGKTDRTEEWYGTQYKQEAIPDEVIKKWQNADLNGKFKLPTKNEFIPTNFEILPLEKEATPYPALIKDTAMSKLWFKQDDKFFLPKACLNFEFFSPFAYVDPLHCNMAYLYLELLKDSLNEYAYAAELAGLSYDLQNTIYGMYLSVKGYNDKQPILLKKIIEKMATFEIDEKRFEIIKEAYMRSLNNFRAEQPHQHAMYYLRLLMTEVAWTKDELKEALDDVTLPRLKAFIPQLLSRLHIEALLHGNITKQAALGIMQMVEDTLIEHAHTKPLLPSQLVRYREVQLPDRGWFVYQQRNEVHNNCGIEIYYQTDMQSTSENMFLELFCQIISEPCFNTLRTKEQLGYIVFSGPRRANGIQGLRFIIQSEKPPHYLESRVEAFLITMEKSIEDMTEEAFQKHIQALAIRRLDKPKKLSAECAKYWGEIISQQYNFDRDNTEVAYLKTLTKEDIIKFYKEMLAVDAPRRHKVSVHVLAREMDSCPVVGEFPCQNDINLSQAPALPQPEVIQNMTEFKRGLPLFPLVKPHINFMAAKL
CSN inh = inhibitors of human CSN-mediated cullin deneddylation. Q92905. Purified CSN, SCF-Nedd8-OG deneddylation, fluorescence polarization. inhibition, % at 12.5 µM. actives 0.38% (n = 360,000). AID 651999;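 active = pattern-corrected inhibition above about 35%, with an unprinted fluorescence ratio check between 0.5 and 1.5, limit read from the data, passing the limit was not always enough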;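 note: 0% = enzyme with substrate and 100% = substrate without enzyme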
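Assay system: HEK293T-derived human Csn5 enzyme; quantity: 0.24 nM enzyme; medium: Tris/NaCl/DTT buffer, pH 7.5; also added: substrate SCFSkp2-Nedd8OG, 10 nM; doses: 12.5 µM compound; schedule: 90 min reaction at room temperature; signal: FP; read-out: % inhibition of substrate cleavage by Csn5; benchmarks: substrate-only high control, full reaction low control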
IDE act = boosts human insulin-degrading enzyme activity in HEK cells; P14735; FAbeta-B cleavage, fluorescence polarization; 0% vehicle, 100% cell-free pure enzyme wells; activation, % at 5.96 µM; actives 0.073% (n = 340,000);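 active = activation above the mean of all tested compounds plus 3 SD, set per screening campaign, cut at about 17% in these data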
IDE inh confirm = cellular human IDE inhibition, confirmation; inhibition, % at 5.59 µM; shares compounds with IDE cell inh; actives 51% (n = 1,200); HEK cells, FAbetaB cleavage, fluorescence polarization;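 active = mean inhibition across triplicate wells above the cutoff set by the earlier primary insulin-degrading enzyme screen, cut at about 16% in these data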;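 note: 0% = DMSO wells and 100% = 60 µM reference IDE inhibitor Ii1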
HEK cytotox = kills HEK cells in IDE inhibitor counter-screen | AID 449730 | inhibition, % at 5.59 µM | actives 28% (n = 1,200) | shares compounds with IDE cell inh | HEK293 cytotoxicity, ATP luminescence; in the data active = inhibition above about 22%;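 note: 0% = vehicle wells and 100% = reference cytotoxic drug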
An asterisk follows results filed as active; nt = not tested or not shown. Compounds with a hit are over-represented: about 1.4% of the library has one in this group of screens.

SMILES | TPT1 inh | HNF4A DNA FP | IDE cell inh | CSN inh | IDE act | IDE inh confirm | HEK cytotox
O=C(O)c1ccc2c(=O)n3c(nc2c1)/C(=C/c1cccc(Cl)c1Cl)CCCC3 | -3 | 0 | 18* | -4 | 1 | 3 | 1
COC(=O)c1cc(NC(=O)c2ccc(-c3ccccc3)cc2)ccc1Cl | 2 | 2 | 30* | 4 | -19 | 9 | 28*
COc1ccc(CC2=CC(=O)c3ccccc3C2=O)cc1 | -1 | 0 | 46* | 1 | -28 | 35* | 68*
COc1cccc(C(O)c2nc(-c3ccc(F)c(Cl)c3)cs2)c1 (stereo not drawn) | nt | 2 | nt | 6 | nt | nt | nt
O=C(NC1CC1)c1cccc2c1C(=O)c1ccc(N3CCC(Cc4ccccc4)CC3)cc1S2(=O)=O | nt | 76 | 40* | 19 | -33 | 70* | 45*
Cn1c(SCC(=O)OC2CCCCC2)nnc1-c1ccco1 | 1 | 2 | 19* | 0 | -7 | 5 | 13
ClN=C1C=CC=CC1=NCl | nt | -63 | nt | 43 | nt | nt | nt
O=C(C1=C[C@@H](C2CCCCC2)C[C@@H](OCc2ccc(CO)cc2)O1)N1CCN(Cc2ccccc2)CC1 | 1 | 3 | 19* | 0 | -12 | 5 | 15
O=C(Nc1ccc2c(c1)CCC2)C1CCCN(c2ncccn2)C1 (stereo not drawn) | -2 | 0 | 4 | -5 | 0 | nt | nt
CCCC[n+]1c2ccccc2cc2ccccc21 | -2 | -4 | 16* | 4 | -10 | 6 | 40*
CCCCn1nnnc1C(c1cc2ccccc2o1)N1CCN(c2ccncc2)CC1 (stereo not drawn) | nt | -1 | nt | -1 | nt | nt | nt
Cc1nc2ncnn2c(N2CCCC(C(=O)Nc3ccc4c(c3)CCC4)C2)c1C (stereo not drawn) | 0 | -1 | 17* | 2 | -34 | 12 | 44*
COc1ccc(C(C(=O)Nc2ccc(F)cc2)N2CCN(C(=O)c3ccco3)CC2)cc1 (stereo not drawn) | nt | 6 | nt | -1 | nt | nt | nt
Cc1sc2ncnc(N3CCC(C(=O)NNC(=O)COc4ccc(Br)cc4)CC3)c2c1C | -1 | 2 | 22* | 0 | -10 | 13 | 11
CCOC(=O)c1c(NC(=O)COC(=O)CNC(=O)c2ccco2)sc(C(C)=O)c1C | 0 | 4 | 17* | 5 | -7 | 9 | 6
Cc1ccc(/C=C(\NC(=O)c2ccccc2)C(=O)N2CCCCC2)cc1 | -4 | 1 | 3 | 1 | -1 | nt | nt
CC(C)CCOc1ccc(C2=NNC(=O)CC2)cc1 | -5 | 3 | 4 | 2 | -5 | nt | nt
CCc1sc(C(=O)Nc2cccc(-n3cnnn3)c2)cc1C | nt | -4 | 32* | -1 | -19 | 19* | 19
Oc1ccc(C=Nc2ccc(N3CCOCC3)cc2)c(O)c1 | 0 | 2 | 5 | 10 | 3 | nt | nt
O=C(O)C(c1ccccc1)N1C(=O)/C(=C\c2ccc(O)c(O)c2)SC1=S (stereo not drawn) | 13 | -3 | 67* | 129 | -55 | 84* | 12
COc1cccc(N2CCN(c3ncnc4c3[nH]c3ccc(F)cc34)CC2C)c1 (stereo not drawn) | -2 | 0 | 38* | 4 | -12 | 28* | 122*
O=c1cc(CNc2cc(Cl)ccc2Cl)nc2sccn12 | -3 | -3 | 17* | -1 | -20 | 7 | 8
CC1(C(=O)NS(=O)(=O)c2ccccc2Cl)CCN1C(=O)CCC1CCCC1 (stereo not drawn) | nt | -1 | nt | -2 | nt | nt | nt
COc1ccc(-c2noc(CSc3nnc(-c4ccccc4)n3C)n2)cc1 | -3 | -1 | 17* | -1 | -18 | 9 | 16
N#CC1=C(N)Oc2cc(N)ccc2C1c1ccccc1Cl (stereo not drawn) | nt | -28 | nt | 0 | 1 | nt | nt
SMILES | TPT1 inh | HNF4A DNA FP | IDE cell inh | CSN inh | IDE act | IDE inh confirm | HEK cytotox
COc1cc(-c2noc(C)c2C(=O)NCCCN2CCOCC2)cc(OC)c1OC | nt | -1 | 0 | -4 | 2 | nt | nt
COc1ccc(NC(=O)c2sc3nc(-c4cccnc4)ccc3c2N)cc1OC | 20 | 75 | 19* | 37 | -4 | 13 | 18
Cc1c(-c2cccc(Cl)c2)nc2ccccc2c1C(=O)OCC(=O)Nc1ccc2c(c1)OCO2 | 5 | -1 | 17* | -2 | -4 | 0 | 23*
O=C(C1=C(O)C(=O)N(CCN2CCOCC2)C1c1cccc(O)c1)c1cc2ccccc2o1 (stereo not drawn) | nt | 4 | nt | -1 | 1 | nt | nt
Cn1c(N)c(C(=O)CSc2nc(N)cc(=O)[nH]2)c(=O)n(C)c1=O | 1 | 1 | 3 | -3 | -6 | nt | nt
Cc1cc(C(=O)OCC(=O)c2ccc(Br)s2)no1 | 2 | 4 | 8 | 0 | 3 | nt | nt
Cc1ccc(/C=N/c2sc3c(c2C#N)CCC3)s1 | -2 | 0 | 4 | 0 | -6 | nt | nt
Cc1ccc(C(=O)NCC(c2ccc(F)cc2)N2CCOCC2)s1 (stereo not drawn) | nt | 0 | -1 | -3 | -3 | nt | nt
CCC(C)NS(=O)(=O)c1cc2c3c(c1)CCN3C(=O)CC2 (stereo not drawn) | 1 | 1 | -1 | -2 | -2 | nt | nt
Cc1ccc2nc(N3CCN(Cc4nnnn4Cc4ccccc4)CC3)c(C#N)cc2c1 | -6 | -1 | 21* | 6 | -8 | 0 | 11
Cc1cccc(-n2c(O)c(C=Nc3ccccc3-c3n[nH]c(=S)[nH]c3=O)c3ccccc3c2=O)n1 | 0 | -4 | 22* | 3 | -30 | 17* | 2
C/C(=N/NC(=O)CN1CCN(Cc2ccccc2Cl)CC1)c1ccncc1 | 1 | -3 | 24* | -1 | -22 | 15 | 7
CCOC(=O)C1(CCOc2ccccc2)CCN(CC(O)CO)CC1 (stereo not drawn) | -6 | 6 | 9 | 3 | 5 | nt | nt
O=C(NN1C(=O)/C(=C/c2cccs2)SC1=S)c1ccccc1 | -1 | 1 | 0 | 3 | -2 | nt | nt
Cc1cc(OCC(=O)Nc2ccc(Br)cc2)cc2c1C(=O)CC(C)(C)O2 | -4 | 3 | 17* | 3 | nt | 0 | 22
CCc1nnc(/N=C/c2c(O)n(-c3ccc(Cl)cn3)c(=O)c3ccccc23)s1 | -4 | 5 | 17* | 3 | 5 | 7 | 10
CCN(CC)c1ccc2cc(-c3nc4ccccc4[nH]3)c(=O)oc2c1 | -7 | -87 | 39* | -72 | 25* | 26* | 50*
Cc1cccc(C)c1-n1cccc1/C=C1/C(=N)N2C(=NC1=O)SN=C2S(C)(=O)=O | 1 | -2 | 6 | 5 | -1 | nt | nt
COC(=O)[C@@]12C[C@@H](CC(=O)NCc3ccc(C)o3)C(=O)N(Cc3ccccc3)C1=CCC(C)(C)C2 | nt | 1 | nt | 5 | nt | nt | nt
Cc1ccc2nc(-c3ccccn3)c(N)n2c1 | nt | -4 | nt | 4 | nt | nt | nt
CC(OC(=O)C1CCN(c2ccc(C(F)(F)F)cn2)CC1)C(=O)Nc1ccc(S(N)(=O)=O)cc1 (stereo not drawn) | -3 | -5 | 18* | 0 | -16 | 6 | 5
